Published values gathered from unrelated publications.
Lines come from different studies, so protocols differ.

Compound | tested on | test | test system | conditions | measurement | result
O=C(NCc1cn(Cc2ccc(Cl)cc2)nn1)Nc1ccc(Cl)cc1 | L02 | cell growth or viability, CCK-8 |  | 50 µM, 72 h | viability | 127%
COc1ccc(NC(=O)NCc2cn(Cc3ccccc3C)nn2)cc1 | L02 | cell growth or viability, CCK-8 |  | 50 µM, 72 h | viability | 124%
O=C(Nc1ccc(Cl)cc1)Nc1cccc(-c2cn(Cc3ccc(Cl)cc3)nn2)c1 | L02 | cell growth or viability, CCK-8 |  | 50 µM, 72 h | viability | 102%
COc1ccc(NC(=O)NCc2cn(Cc3ccc(Br)cc3)nn2)cc1 | L02 | cell growth or viability, CCK-8 |  | 50 µM, 72 h | viability | 119%
O=C(Nc1ccc(-c2cn(Cc3ccc(Cl)cc3)nn2)cc1)Nc1ccccc1Br | L02 | cell growth or viability, CCK-8 |  | 50 µM, 72 h | viability | 113%
CC(C)n1c(C2CCNCC2)nc2c([N+](=O)[O-])c(Br)c(Br)cc21 |  |  | human, plasma | oral, 150 mg, patients | Cmax | 249 ng/mL
COc1ccc2c(c1)CN(C(=O)CCN1CCC(Cc3ccccc3)CC1)CC[S@@+]2[O-] |  |  | male human, plasma | intravenous, 0.4 mg/kg, healthy volunteers | Cmax | 1080 ng/mL
COc1ccc(-c2c(Nc3ccccn3)[nH]c3c(C4=CCCCC4)c(-c4ccccc4)nn3c2=O)cc1 |  |  | human, plasma | oral, 200 mg twice daily, multiple doses, patients | Cmax | 13600 ng/mL
COc1ccc(NC(=O)Nc2ccc(-c3cn(Cc4ccc(Br)cc4)nn3)cc2)cc1 | L02 | cell growth or viability, CCK-8 |  | 50 µM, 72 h | viability | 91.1%
O=C(COc1ccc(Cl)cc1)NC12CC(c3nnc([C@H]4C[C@@H](OC(F)(F)F)C4)o3)(C1)C2 |  |  | human, plasma | oral, 100 mg, single dose, fasted, healthy volunteers | Cmax | 1180 nM
COc1ccc(NC(=O)NCc2cn(Cc3ccc(Cl)cc3)nn2)cc1 | L02 | cell growth or viability, CCK-8 |  | 50 µM, 72 h | viability | 121%
CCONC(=O)N1CCC[C@H](C(=O)NCc2nc(-c3ccc(C#N)cc3)cs2)C1 |  |  | Caco-2 |  | efflux ratio | 6.9
